Measurements reported in ChEMBL document CHEMBL4000211, “Discovery of novel polycyclic spiro-fused carbocyclicoxindole-based anticancer agents” (Eur J Med Chem, 2017).
Active and inactive are the calls of the source. The calls are words filed in the database; no cut-off is given here.

Tests used:
BGC-823 = assay: Antiproliferative activity against human BGC823 cells after 48 hrs by MTT assay; assay type: functional, cell-based; settings: BGC-823, 48 h
Outline: (§1)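 Cells seeded at 3×10³/well and grown 24 h, then exposed 48 h to six final concentrations, twofold steps down from 30. MTT (5 mg/mL) was added for 2–4 h at 37 °C. Supernatant was removed, formazan dissolved in DMSO, and OD read at 570 nm. Results are given as IC50, or as percent inhibition where IC50 exceeds the top concentration. At least three runs.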

CT26 = assay: Antiproliferative activity against mouse CT26 cells after 48 hrs by MTT assay; assay type: functional, cell-based; settings: CT26, 48 h; outline: as §1
HCT-116 [1] = assay: Antiproliferative activity against human HCT116 cells after 48 hrs by MTT assay; assay type: functional, cell-based; settings: HCT-116, 48 h; outline: as §1
A549 = assay: Antiproliferative activity against human A549 cells after 48 hrs by MTT assay; assay type: functional, cell-based; settings: A549, 48 h; outline: as §1
MCF7 = assay: Antiproliferative activity against human MCF7 cells after 48 hrs by MTT assay; assay type: functional, cell-based; settings: MCF7, 48 h; outline: as §1
NCI-H1975 = assay: Antiproliferative activity against human NCI-H1975 cells after 48 hrs by MTT assay; assay type: functional, cell-based; settings: NCI-H1975, 48 h; outline: as §1
HCT-116 [2] = assay: Cell cycle arrest in human HCT116 cells assessed as accumulation at S phase at 7.5 uM after 24 hrs by propidium iodide staining-based flow cytometric method (reference value: 36.43%); assay type: functional
HCT-116 [3] = assay: Cell cycle arrest in human HCT116 cells assessed as accumulation at G2 phase at 7.5 uM after 24 hrs by propidium iodide staining-based flow cytometric method (reference value: 26.10%); assay type: functional
HCT-116 [4] = assay: Cell cycle arrest in human HCT116 cells assessed as accumulation at G1 phase at 7.5 uM after 48 hrs by propidium iodide staining-based flow cytometric method (reference value: 40.75%); assay type: functional
HCT-116 [5] = assay: Cell cycle arrest in human HCT116 cells assessed as accumulation at S phase at 7.5 uM after 48 hrs by propidium iodide staining-based flow cytometric method (reference value: 34.83%); assay type: functional
HCT-116 [6] = assay: Cell cycle arrest in human HCT116 cells assessed as accumulation at G2 phase at 10 uM after 48 hrs by propidium iodide staining-based flow cytometric method (reference value: 31.27%); assay type: functional
HCT-116 [7] = assay: Cell cycle arrest in human HCT116 cells assessed as accumulation at sub G1 phase at 7.5 uM after 24 hrs by propidium iodide staining-based flow cytometric method (reference value: 1.73%); assay type: functional
HCT-116 [8] = assay: Cell cycle arrest in human HCT116 cells assessed as accumulation at sub G1 phase at 7.5 uM after 48 hrs by propidium iodide staining-based flow cytometric method (reference value: 0.86%); assay type: functional
HCT-116 [9] = assay: Cell cycle arrest in human HCT116 cells assessed as accumulation at sub G1 phase at 12.5 uM after 48 hrs by propidium iodide staining-based flow cytometric method (reference value: 0.86%); assay type: functional
HCT-116 [10] = assay: Induction of apoptosis in human HCT116 cells assessed as necrotic cells at 7.5 uM after 24 hrs by annexin V-FITC/propidium iodide staining-based flow cytometric method (reference value: 1.85%); assay type: functional
Outline: (§2)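 HCT116 cells seeded at 1×10⁶ cells/mL in 6-well plates for 24 h, then exposed to 0, 7.5, 10 or 12.5 μM for a further 24 h or 48 h. Cells washed twice in PBS, then stained with Annexin V-FITC plus PI (100 μg/mL stock) in binding buffer (10 mM HEPES, pH 7.4, 2.5 mM CaCl₂) for 30 min at room temperature in the dark. Early and late apoptotic fractions gated by flow cytometry.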

HCT-116 [11] = assay: Induction of apoptosis in human HCT116 cells assessed as early apoptotic cells at 10 uM after 24 hrs by annexin V-FITC/propidium iodide staining-based flow cytometric method (reference value: 1.9%); assay type: functional
HCT-116 [12] = assay: Induction of apoptosis in human HCT116 cells assessed as late apoptotic cells at 10 uM after 24 hrs by annexin V-FITC/propidium iodide staining-based flow cytometric method (reference value: 2.77%); assay type: functional
HCT-116 [13] = assay: Induction of apoptosis in human HCT116 cells assessed as necrotic cells at 10 uM after 24 hrs by annexin V-FITC/propidium iodide staining-based flow cytometric method (reference value: 1.85%); assay type: functional
HCT-116 [14] = assay: Induction of apoptosis in human HCT116 cells assessed as early apoptotic cells at 12.5 uM after 24 hrs by annexin V-FITC/propidium iodide staining-based flow cytometric method (reference value: 1.9%); assay type: functional
HCT-116 [15] = assay: Induction of apoptosis in human HCT116 cells assessed as late apoptotic cells at 12.5 uM after 24 hrs by annexin V-FITC/propidium iodide staining-based flow cytometric method (reference value: 2.77%); assay type: functional
HCT-116 [16] = assay: Induction of apoptosis in human HCT116 cells assessed as viable cells at 12.5 uM after 24 hrs by annexin V-FITC/propidium iodide staining-based flow cytometric method (reference value: 93.48%); assay type: functional; settings: HCT-116, 24 h, read-out: Activity; outline: as §2
HCT-116 [17] = assay: Induction of apoptosis in human HCT116 cells assessed as late apoptotic cells at 7.5 uM after 48 hrs by annexin V-FITC/propidium iodide staining-based flow cytometric method (reference value: 1.06%); assay type: functional
HCT-116 [18] = assay: Induction of apoptosis in human HCT116 cells assessed as late apoptotic cells at 10 uM after 48 hrs by annexin V-FITC/propidium iodide staining-based flow cytometric method (reference value: 1.06%); assay type: functional
HCT-116 [19] = assay: Induction of apoptosis in human HCT116 cells assessed as viable cells at 10 uM after 48 hrs by annexin V-FITC/propidium iodide staining-based flow cytometric method (reference value: 95.05%); assay type: functional; settings: HCT-116, 48 h, read-out: Activity; outline: as §2
HCT-116 [20] = assay: Induction of apoptosis in human HCT116 cells assessed as early apoptotic cells at 12.5 uM after 48 hrs by annexin V-FITC/propidium iodide staining-based flow cytometric method (reference value: 1.6%); assay type: functional
HCT-116 [21] = assay: Induction of apoptosis in human HCT116 cells assessed as necrotic cells at 12.5 uM after 48 hrs by annexin V-FITC/propidium iodide staining-based flow cytometric method (reference value: 2.29%); assay type: functional; outline: as §2
HCT-116 [22] = assay: Induction of apoptosis in human HCT116 cells assessed as increase in cleaved caspase-3 level after 24 hrs by Western blot method; assay type: functional, cell-based
Outline: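 Treated HCT116 were lysed on ice in RIPA buffer with 1% protease inhibitor cocktail and spun 13000 g, 20 min, 4 °C. Protein was quantified by BCA. Equal protein was run on SDS-PAGE, blotted to PVDF, probed with primary and HRP secondary antibodies, and detected by enhanced chemiluminescence.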

[23] = molecular target: E3 ubiquitin-protein ligase Mdm2 (Homo sapiens) (UniProt Q00987); assay: Inhibition of MDM2-mediated p53 degradation in human HCT116 cells assessed as increase in p53 levels at 7.5 to 12.5 uM after 24 hrs by Western blot method; assay type: cell-based
Chain of E3 ubiquitin-protein ligase Mdm2 (Homo sapiens) (Q00987 whole entry, looked up): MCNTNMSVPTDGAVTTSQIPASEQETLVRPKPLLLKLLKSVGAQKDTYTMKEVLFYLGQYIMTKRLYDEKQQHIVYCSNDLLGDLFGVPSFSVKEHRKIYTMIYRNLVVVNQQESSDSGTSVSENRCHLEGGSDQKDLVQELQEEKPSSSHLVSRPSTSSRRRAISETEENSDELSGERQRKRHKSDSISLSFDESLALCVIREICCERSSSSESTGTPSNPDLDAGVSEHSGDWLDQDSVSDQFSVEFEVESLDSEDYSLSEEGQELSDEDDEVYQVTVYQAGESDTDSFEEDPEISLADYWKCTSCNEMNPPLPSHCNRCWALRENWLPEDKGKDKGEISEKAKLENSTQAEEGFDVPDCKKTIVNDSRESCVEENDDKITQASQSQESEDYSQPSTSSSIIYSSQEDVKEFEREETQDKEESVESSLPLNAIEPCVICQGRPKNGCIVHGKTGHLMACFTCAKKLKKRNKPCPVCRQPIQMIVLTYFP
Outline: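 Treated HCT116 cells lysed on ice in RIPA buffer with 1% protease inhibitor cocktail. Lysates cleared at 13000 g for 20 min at 4 °C and protein measured by BCA. Equal protein amounts run on SDS-PAGE, transferred to PVDF and probed with primary then HRP secondary antibodies. Bands detected by enhanced chemiluminescence; 24 h treatment.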

Structure (SMILES): C[C@@H]1Oc2ccc3ccccc3c2[C@@H]2[C@@H]1C=C(C=O)[C@@H](C)[C@]21C(=O)Nc2ccccc21
- IC50 (BGC-823): > 30 µM
- IC50 (CT26): 9.5 µM
- IC50 (HCT-116 [1]): 8.6 µM
- IC50 (A549): 18.3 µM
- IC50 (MCF7): 16.2 µM
- IC50 (NCI-H1975): 13.7 µM
- Activity (HCT-116 [2]): 32.56%
- Activity (HCT-116 [3]): 28.5%
- Activity (HCT-116 [4]): 49.85%
- Activity (HCT-116 [5]): 23.94%
- Activity (HCT-116 [6]): 18.42%
- Activity (HCT-116 [7]): 3.18%
- Activity (HCT-116 [8]): 4.19%
- Activity (HCT-116 [9]): 64.26%
- Activity (HCT-116 [10]): 1.6%
- Activity (HCT-116 [11]): 11.32%
- Activity (HCT-116 [12]): 10.13%
- Activity (HCT-116 [13]): 2.46%
- Activity (HCT-116 [14]): 33.2%
- Activity (HCT-116 [15]): 17.98%
- viability at 12.5 µM (HCT-116 [16]): 46.6%
- Activity (HCT-116 [17]): 2.09%
- Activity (HCT-116 [18]): 8.18%
- viability at 10 µM (HCT-116 [19]): 61.5%
- Activity (HCT-116 [20]): 47.17%
- Activity (HCT-116 [21]): 5.28%
- Activity (HCT-116 [22]): Dose-dependent effect
- inhibition [23]: Active
